# The source made the active and inactive calls.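 Rule for the calls, unless noted: active = viability loss from added drug above about 55%, and viability with drug at most 40%, in both replicates (limit read from the data, passing the limit was not always enough); inconclusive = both conditions met in only one replicate; inactive = neither replicate meets both conditions.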
# Experiments:
# [1] = reducers of endogenous Her2 protein level, primary screen, SKBR3 breast tumor cells, AlphaScreen, ATP viability (AID 461;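 active = Her2 level under about 52% in both replicate screens, with viability over 70% of control, limit read from the data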;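 for Her2 level: lower value means less Her2 protein in the cells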;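 for viability: percent of carrier control wells set as 100% viability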); conditions: 18-24 h, measured here: SKBR3 viability, ATP luminescence, at 10 µM
# [2] = molecular target: Receptor tyrosine-protein kinase erbB-2 (Homo sapiens) (UniProt P04626); test: as above; conditions: 18-24 h, at 10 µM, stronger effect = lower value
# Sequence of Receptor tyrosine-protein kinase erbB-2 (Homo sapiens) (P04626 whole entry, looked up): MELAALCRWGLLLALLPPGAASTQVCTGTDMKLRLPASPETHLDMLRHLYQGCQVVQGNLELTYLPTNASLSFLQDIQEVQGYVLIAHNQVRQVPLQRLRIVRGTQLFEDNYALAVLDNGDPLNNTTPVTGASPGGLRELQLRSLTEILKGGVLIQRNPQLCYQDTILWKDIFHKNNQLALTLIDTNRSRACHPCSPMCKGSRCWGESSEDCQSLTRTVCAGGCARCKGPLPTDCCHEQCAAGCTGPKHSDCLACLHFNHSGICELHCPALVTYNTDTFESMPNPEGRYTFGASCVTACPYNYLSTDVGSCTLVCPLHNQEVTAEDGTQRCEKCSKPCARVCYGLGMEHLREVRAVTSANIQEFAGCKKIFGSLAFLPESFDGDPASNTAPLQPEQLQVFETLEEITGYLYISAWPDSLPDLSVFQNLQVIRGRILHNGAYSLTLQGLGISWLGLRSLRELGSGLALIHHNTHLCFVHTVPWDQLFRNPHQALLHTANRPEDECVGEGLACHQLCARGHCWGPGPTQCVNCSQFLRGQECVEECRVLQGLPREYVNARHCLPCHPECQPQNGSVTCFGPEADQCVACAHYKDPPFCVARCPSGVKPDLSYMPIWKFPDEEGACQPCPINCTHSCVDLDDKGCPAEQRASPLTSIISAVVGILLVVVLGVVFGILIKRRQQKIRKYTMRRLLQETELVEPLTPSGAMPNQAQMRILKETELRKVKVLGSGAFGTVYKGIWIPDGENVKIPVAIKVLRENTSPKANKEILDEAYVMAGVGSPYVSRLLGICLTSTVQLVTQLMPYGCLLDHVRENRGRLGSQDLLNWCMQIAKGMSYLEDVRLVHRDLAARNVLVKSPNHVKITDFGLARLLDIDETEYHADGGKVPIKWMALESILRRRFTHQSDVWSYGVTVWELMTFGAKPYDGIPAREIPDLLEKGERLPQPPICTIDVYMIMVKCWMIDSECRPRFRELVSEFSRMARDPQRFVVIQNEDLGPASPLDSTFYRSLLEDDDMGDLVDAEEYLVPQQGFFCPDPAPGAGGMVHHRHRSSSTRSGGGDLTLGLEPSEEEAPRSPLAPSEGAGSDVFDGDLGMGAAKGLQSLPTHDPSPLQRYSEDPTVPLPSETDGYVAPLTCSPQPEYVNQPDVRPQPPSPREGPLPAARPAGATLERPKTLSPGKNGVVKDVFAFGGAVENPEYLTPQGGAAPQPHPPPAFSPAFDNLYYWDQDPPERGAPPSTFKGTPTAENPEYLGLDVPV
# [3] = SK-BR-3 cell growth inhibitors, pilot screen, 24 h, human (AID 572;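 active = viability at or below 10% of carrier control in both of two separate runs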;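 note: compound exposure lasted between 18 and 24 h rather than exactly 24 h; 100% = carrier-treated control wells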); conditions: SK-BR-3 viability, CellTiter-Glo luminescence, at 10 µM, stronger effect = lower value
# [4] = HUVEC growth inhibition – cell-based, human, primary screen (AID 575;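 active = viability at or below 30% in both replicate assays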;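 note: 100% = median of untreated cell wells with 0.1% DMSO on each plate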); conditions: HUVEC proliferation, CellTiter-Glo luminescence, 72 h; at 10 µM; stronger effect = lower value
# Method in brief: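 system = HUVEC primary cells | amount = 1250 cells/well | buffer or medium = supplemented EBM, 2% fetal bovine serum | dosing = single-point 10 µM, DMSO 0.1% final | times = 72 h compound incubation | detection = CTG luminescence | read-out = % viability relative to median vehicle-well signal on each plate | control set = vehicle and MePR control wells | format = collagen-coated 384-well format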
# [5] = growth inhibitors of H69AR lung tumor, primary screen, human, duplicate replicates (AID 580;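 active = viability at or under a set limit in both replicates, limit being median viability minus 3 SD, cut at about 48% in these data, passing the limit was not always enough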;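 note: 100% = mean luminescence of untreated wells and 0% = no signal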); conditions: H69AR lung tumor cells viability, ATP luminescence, 72 h; at 10 µM; stronger effect = lower value
# [6] = reversal of MRP1-mediated doxorubicin resistance, pilot screen, H69AR cells, doxorubicin co-treatment (AID 601); conditions: CellTiter-Glo, 72 h, at 10 µM; for differential viability (reversal): stronger effect = higher value
# [7] = 384-well plate pilot, post-Golgi transport modulator project, inhibition of yeast transport mutant growth (AID 636; in the data active = inhibition above about 31%); conditions: absorbance 615 nm, about 18 h, stronger effect = higher value
# [8] = growth suppression of yeast trafficking mutant, preliminary HTS, modulators of trafficking downstream of Golgi apparatus project, 1536-format plate, OD 615 nm (AID 637; in the data active = inhibition above about 30%); conditions: yeast transport mutant growth, absorbance 615 nm, 18 h; stronger effect = higher value
# [9] = H69AR cells + 2 uM doxorubicin, measured here: viability with 2 uM doxorubicin, stronger effect = lower value
# [10] = H69AR cells, compound alone cytotoxicity
SMILES,viability [1] [%],Her2 level [2],viability [3],viability [4],viability [5],differential viability (reversal) ([6]; H69AR cells + 2 uM doxorubicin),"viability [6, 9] [%]","viability [6, 10] [%]",inhibition [7],inhibition [8]
O=C(CCN1C(=O)C2C3C=CC(C3)C2C1=O)N1CCN(c2ccccc2Cl)CC1 (stereo not given),97,89.5% (inactive),97% (inactive),82.3% (inactive),96% (inactive),8.21% (inactive),87.8,96,-5% (inactive),-3.17% (inactive)
Nc1cc(C(=O)O)ccc1Nc1ccc(F)c(F)c1,88,112% (inactive),88% (inactive),89.2% (inactive),105% (inactive),10.3% (inactive),94.3,105,2.4% (inactive),4.75% (inactive)
COC(=O)[C@@H](NC(=O)NCc1ccccc1Cl)C(C)C,95,123% (inactive),95% (inactive),84.9% (inactive),94.4% (inactive),-1.47% (inactive),95.9,94.4,-1.17% (inactive),-9.5% (inactive)
CN(C)c1cccc2c(S(=O)(=O)Nc3ccccn3)cccc12,96.5,95.5% (inactive),96.5% (inactive),109% (inactive),101% (inactive),2.54% (inactive),98.7,101,-6.8% (inactive),1.43% (inactive)
CCOC(=O)N1CCC(NC(=O)CS(=O)(=O)Cc2nc(-c3ccccc3C)oc2C)CC1,105,95% (inactive),105% (inactive),114% (inactive),95.7% (inactive),-4.35% (inactive),100,95.7,-3.73% (inactive),0.66% (inactive)
COc1cccc(NC(=O)COc2ccccc2C(N)=O)c1,93.5,110% (inactive),93.5% (inactive),83.1% (inactive),105% (inactive),16% (inactive),88.7,105,0% (inactive),-7.9% (inactive)
COc1cccc(C(c2nnnn2CCc2ccccc2)N2CCN(c3ccccc3)CC2)c1OC (stereo not given),91,88% (inactive),91% (inactive),109% (inactive),83.1% (inactive),-7.96% (inactive),91,83.1,13.1% (inactive),-1.13% (inactive)
Cc1cc(C)nc(Sc2ccc3nnc(C(F)(F)C(F)(F)C(F)(F)F)n3n2)n1,83.5,86.5% (inactive),83.5% (inactive),99.6% (inactive),102% (inactive),14.1% (inactive),87.6,102,-6.89% (inactive),3.93% (inactive)
O=C1CC(c2cccs2)CC2=C1C(c1ccccc1)n1ncnc1N2 (stereo not given),105,104% (inactive),105% (inactive),100% (inactive),93.8% (inactive),-5.41% (inactive),99.2,93.8,-4.53% (inactive),-2.3% (inactive)
Cn1cccc1Cc1nnc(SCC(=O)Nc2ccc(F)cc2)n1-c1ccc(F)cc1,86,93% (inactive),86% (inactive),71.9% (inactive),80.2% (inactive),-9.93% (inactive),90.1,80.2,0% (inactive),-1% (inactive)
CN(C)C(=O)CSc1nnc([C@H](Cc2c[nH]c3ccccc23)NC(=O)OC(C)(C)C)o1,104,96.5% (inactive),104% (inactive),94.9% (inactive),94.6% (inactive),0.01% (inactive),94.6,94.6,-3.68% (inactive),5.57% (inactive)
COc1ccc(-n2c(SCc3ccc(C#N)cc3)nnc2-c2ccccn2)cc1,82.5,91.5% (inactive),82.5% (inactive),120% (inactive),96.3% (inactive),11.2% (inactive),85,96.3,-7.16% (inactive),-5.56% (inactive)
Cc1ccc(C)c(-c2nc3cc(N)ccc3o2)c1,78.5,106% (inactive),78.5% (inactive),46.6% (inactive),102% (inactive),8.46% (inactive),93.8,102,-1.18% (inactive),-6.03% (inactive)
CCSc1cc(C2C(C(=O)OC)=C(C)NC3=C2C(=O)CCC3)c(C)o1 (stereo not given),79,90% (inactive),79% (inactive),109% (inactive),84.5% (inactive),5.68% (inactive),78.8,84.5,-6.8% (inactive),3.93% (inactive)
CCCn1c(C)cc(C(=O)COc2ncnc3sccc23)c1C,89,98.5% (inactive),89% (inactive),74.1% (inactive),63.8% (inactive),-18.6% (inactive),82.3,63.8,1.3% (inactive),-11.8% (inactive)
CCOCCCNC(=O)CC1Oc2ccc(C)cc2NC1=O (stereo not given),109,100% (inactive),109% (inactive),86.8% (inactive),94.7% (inactive),-3.06% (inactive),97.7,94.7,-1.6% (inactive),5.08% (inactive)
O=C(/C=C1\NC2(CCCC2)Cc2ccccc21)N1CCOCC1,101,85% (inactive),101% (inactive),98.2% (inactive),102% (inactive),17.3% (inactive),85,102,-7.12% (inactive),-3.49% (inactive)
O=C(CCn1c(=O)sc2ccccc21)Nc1nccs1,98.5,97% (inactive),98.5% (inactive),115% (inactive),108% (inactive),16.8% (inactive),91.5,108,-2.6% (inactive),-0.95% (inactive)
O=c1c2c3c(sc2n2cnnc2n1CCc1ccccc1)CCCC3,96.5,78.5% (inactive),96.5% (inactive),57.7% (inactive),77.1% (inactive),8.96% (inactive),68.1,77.1,-3.47% (inactive),6.45% (inactive)
CCCN1CCN(CCCNC(=O)C2CCCN(c3nc4ccc(OCC)cc4s3)C2)CC1 (stereo not given),85.5,118% (inactive),85.5% (inactive),74.8% (inactive),87.3% (inactive),-1.46% (inactive),88.8,87.3,-5.39% (inactive),0.83% (inactive)
Cn1c(-n2c(-c3ccco3)nc3ccccc3c2=O)nc2ccccc21,83,98% (inactive),83% (inactive),89.9% (inactive),90.3% (inactive),5.28% (inactive),85,90.3,-1.47% (inactive),6.56% (inactive)
Cc1cc(NC(=O)CCC(=O)N(c2cccnc2)C(C(=O)NC2CCCC2)c2ccccc2F)no1 (stereo not given),99,104% (inactive),99% (inactive),99.4% (inactive),93.3% (inactive),4.7% (inactive),88.6,93.3,3.2% (inactive),-2.46% (inactive)
CC(=O)C1=C(O)C(=O)N(Cc2cccnc2)C1c1ccccc1 (stereo not given),101,114% (inactive),101% (inactive),97.8% (inactive),105% (inactive),10% (inactive),95.3,105,-6.13% (inactive),-1.77% (inactive)
Cc1cc(Nc2ccccc2)n(CCC#N)n1,83.5,84.5% (inactive),83.5% (inactive),105% (inactive),102% (inactive),9.18% (inactive),92.9,102,-5.73% (inactive),7.7% (inactive)
CCOC(=O)c1nnn(-c2nonc2N)c1CN1CCc2ccccc2C1,102,93% (inactive),102% (inactive),96.4% (inactive),91.7% (inactive),-0.015% (inactive),91.7,91.7,-0.13% (inactive),-3.02% (inactive)
CCC(C)NC(=O)C1(C)CCC(=O)N1CCc1ccc(OC)c(OC)c1 (stereo not given),104,95% (inactive),104% (inactive),95.4% (inactive),86.1% (inactive),-8.14% (inactive),94.2,86.1,-1.04% (inactive),-1.27% (inactive)
CCCn1c(SCC(=O)NCCc2ccccc2)nnc1-c1ccccn1,97.5,100% (inactive),97.5% (inactive),108% (inactive),93.9% (inactive),-11.1% (inactive),105,93.9,-2.8% (inactive),-5.16% (inactive)
Cc1oc(-c2ccccc2F)nc1CS(=O)(=O)CC(=O)NCCCN1CCc2ccccc2C1,81.5,81.5% (inactive),81.5% (inactive),56.5% (inactive),79.9% (inactive),-9.14% (inactive),89.1,79.9,-1.6% (inactive),-1.97% (inactive)
COc1ccc(C2=NOC(C(=O)NC3CCCCC3)C2)cc1OC (stereo not given),97.5,92% (inactive),97.5% (inactive),106% (inactive),95.9% (inactive),11.2% (inactive),84.8,95.9,-9.04% (inactive),0.95% (inactive)

# Source: PubChem BioAssay
